From ChEMBL document CHEMBL3739266, “Synthesis and pharmacological evaluation of some new fluorine containing hydroxypyrazolines as potential anticancer and antioxidant agents” (Eur J Med Chem, 2015)
≈ marks a conversion by molar mass, not a printed value.

What was measured:
[1] = Antioxidant activity assessed as DPPH free radical scavenging activity at 25 ug/ml after 30 mins by spectrophotometric assay; assay type: physicochemical; conditions: 0.5 h
Procedure, shortened: (§1)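 Test samples at 25, 50 and 100 μg/mL in methanol, 1 mL added to 4 mL of 0.004% (w/v) methanolic DPPH. Scavenging expressed as percent inhibition relative to a control with all reagents except test compound. Ascorbic acid served as reference antioxidant.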

[2] = Antioxidant activity assessed as DPPH free radical scavenging activity after 30 mins by spectrophotometric assay; assay type: physicochemical; procedure, shortened: as §1
[3] = Antioxidant activity assessed as DPPH free radical scavenging activity at 50 ug/ml after 30 mins by spectrophotometric assay; assay type: physicochemical; conditions: 0.5 h; procedure, shortened: as §1
[4] = Antioxidant activity assessed as DPPH free radical scavenging activity at 100 ug/ml after 30 mins by spectrophotometric assay; assay type: physicochemical; conditions: 0.5 h; procedure, shortened: as §1
MDA-MB-231 = experiment: Cytotoxicity against human MDA-MB-231 cells assessed as growth inhibition after 48 hrs by MTT assay; assay type: functional, cell-based; conditions: MDA-MB-231, 48 h
Procedure, shortened: (§2)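 MTT colorimetric assay in 96-well plates. Cells exposed to compounds for 48 h, then tetrazolium reduction to formazan was read as absorbance. IC50 taken from plotted dose–response curves. Values are mean ± SD of three independent experiments. Doxorubicin served as positive control.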

Vero = experiment: Cytotoxicity against African green monkey Vero cells assessed as growth inhibition after 48 hrs by MTT assay; assay type: cell-based; conditions: Chlorocebus sabaeus; procedure, shortened: as §2

SMILES | inhibition (INH) [1] | IC50 [2] | inhibition (INH) [3] | inhibition (INH) [4] | IC50 (MDA-MB-231) | IC50 (Vero)
O=C1O[C@H]([C@@H](O)CO)C(O)=C1O [ASCORBIC ACID] | 82.39% | 15.17 µg/mL (≈ 86.1 µM) | 83.52% | 87.22% |  | 
COc1cccc2c1C(=O)c1c(O)c3c(c(O)c1C2=O)C[C@@](O)(C(=O)CO)C[C@@H]3O[C@H]1C[C@H](N)[C@H](O)[C@H](C)O1 [DOXORUBICIN] |  |  |  |  | 910 nM | > 100000 nM
